From article PMC10326257 (Acta Pharmaceutica Sinica. B, 2023)

How the values were obtained:
[1] = target: T1, c-MET (Homo sapiens, UniProt P08581); type: cell-based; settings: Western blot, EBC-1 and Hs746T cells
[2] = target: T1, c-MET; assay: biochemical; type: binding
[3] = tested on: EBC-1 cells; assay: Cell proliferation inhibition assay; type: cell-based
[4] = tested on: Hs746T cells; assay: Cell proliferation inhibition assay; type: cell-based; settings: Homo sapiens, 72 h, read-out: IC50 Hs746T, c-MET-sensitive, 72 h
[5] = tested on: A549 cells; assay: Cell proliferation inhibition assay; type: cell-based; settings: Homo sapiens, A549, 72 h, read-out: IC50 A549
[6] = Pharmacokinetic study in rats; set-up: species or system Male Sprague–Dawley (SD) rats; settings: male, Sprague-Dawley, rat, in vivo, iv, 1 mg/kg, CL
[7] = tested on: EBC-1 cells; assay: Cell apoptosis by flow cytometry; type: cell-based; settings: 48 h
[8] = tested on: HepG2 cells; assay: Cell proliferation inhibition assay; type: cell-based; settings: Homo sapiens, HepG2, 72 h, read-out: IC50 HepG2
[9] = tested on: EBC-1 xenograft tumors; assay: EBC-1 xenograft tumor growth model; type: in vivo, BALB/c nude mice; settings: 10 mg/kg, i.p., qd, 10 days
Summary of the method: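 Six-week-old BALB/c nude mice (SPF) received 5 × 10^6 EBC-1 cells subcutaneously in the dorsal flank. At about 80 mm3 they were grouped and dosed at 10 mg/kg i.p. once daily for 10 days; vehicle was 10% DMSO/10% PEG300/5% Tween 80/75% H2O. Calipers and body weight were read every 2 days. V = L×W²/2, and TGI used median volumes. Tumors were weighed at the end, n = 6.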

T1 sequence (P08581 25-1390): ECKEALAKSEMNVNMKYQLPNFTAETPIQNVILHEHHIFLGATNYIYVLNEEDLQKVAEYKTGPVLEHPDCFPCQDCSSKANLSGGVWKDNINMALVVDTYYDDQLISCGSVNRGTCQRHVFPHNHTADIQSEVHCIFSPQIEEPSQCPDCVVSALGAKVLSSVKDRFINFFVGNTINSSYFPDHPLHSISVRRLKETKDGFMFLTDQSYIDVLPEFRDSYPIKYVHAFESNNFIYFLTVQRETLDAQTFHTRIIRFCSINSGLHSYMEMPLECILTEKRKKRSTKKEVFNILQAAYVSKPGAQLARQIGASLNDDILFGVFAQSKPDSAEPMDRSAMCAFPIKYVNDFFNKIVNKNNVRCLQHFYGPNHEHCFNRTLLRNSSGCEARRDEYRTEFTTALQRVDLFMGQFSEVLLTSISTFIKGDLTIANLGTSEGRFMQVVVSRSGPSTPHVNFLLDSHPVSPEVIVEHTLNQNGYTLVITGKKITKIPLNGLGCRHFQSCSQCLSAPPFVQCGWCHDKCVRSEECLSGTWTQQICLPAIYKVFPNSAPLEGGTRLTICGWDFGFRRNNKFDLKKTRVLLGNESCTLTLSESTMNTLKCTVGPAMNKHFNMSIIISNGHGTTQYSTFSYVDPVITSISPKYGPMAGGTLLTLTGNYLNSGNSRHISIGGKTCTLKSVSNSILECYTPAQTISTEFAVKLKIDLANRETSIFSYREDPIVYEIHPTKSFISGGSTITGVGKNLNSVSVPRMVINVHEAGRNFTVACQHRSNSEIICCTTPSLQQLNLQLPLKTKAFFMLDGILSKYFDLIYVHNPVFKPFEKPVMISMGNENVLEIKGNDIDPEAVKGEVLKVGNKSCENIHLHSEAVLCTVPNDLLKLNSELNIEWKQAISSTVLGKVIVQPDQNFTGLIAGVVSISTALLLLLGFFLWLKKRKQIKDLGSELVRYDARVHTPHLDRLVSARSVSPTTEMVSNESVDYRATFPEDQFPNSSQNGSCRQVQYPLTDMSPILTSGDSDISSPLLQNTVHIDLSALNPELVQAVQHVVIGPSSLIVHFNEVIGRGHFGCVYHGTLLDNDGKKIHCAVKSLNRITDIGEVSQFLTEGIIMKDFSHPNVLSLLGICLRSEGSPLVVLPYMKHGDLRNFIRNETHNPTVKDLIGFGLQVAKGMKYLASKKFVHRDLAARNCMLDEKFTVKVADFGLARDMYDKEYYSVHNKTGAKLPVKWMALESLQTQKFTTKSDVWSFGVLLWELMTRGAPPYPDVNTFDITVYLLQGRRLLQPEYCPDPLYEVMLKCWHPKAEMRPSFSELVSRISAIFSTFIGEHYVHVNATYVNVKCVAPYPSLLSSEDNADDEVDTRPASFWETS

For `O=C1CCC(N2C(=O)c3ccccc3C2=O)C(=O)N1` (centres unmarked) [Thalidomide], the c-MET degradation effect [1] was “none”.
For `N#Cc1cccc(-c2ccc(=O)n(Cc3cccc(-c4ncc(OCC5CCNCC5)cn4)c3)n2)c1` [compound 6], the Kd [2] was 9.97 nM.
In the case of `CN1C(=O)CCC(N2C(=O)c3ccc(N4CCN(C(=O)CN5CCC(COc6cnc(-c7cccc(Cn8nc(-c9cccc(C#N)c9)ccc8=O)c7)nc6)CC5)CC4)cc3C2=O)C1=O` (centres unmarked) [D16], the c-MET degradation effect [1] is reported as “no degradation effect”, the “inhibition of cell proliferation, fold weaker than D15” value ([3]; EBC-1 and Hs746T cells) is reported as “approximately 10 fold” and the Kd [2] is reported as 345 nM. The “binding affinity, fold weaker than D15” value ([2]; ratio of Kd to D15) was 2 fold.
Compound `CN1CCC(COc2cnc(-c3cccc(Cn4nc(-c5cccc(C#N)c5)ccc4=O)c3)nc2)CC1` [Tepotinib] has an IC50 [4] of 2.63 ± 0.72 nM, an IC50 [5] of 277 ± 59 nM and a clearance [6] of 70 mL/min/kg. It also gave an apoptosis rate ([7]; EBC-1, 10 nmol/L) of 39.3%, an apoptosis rate ([7]; EBC-1, 100 nmol/L) of 59.4% and an IC50 ([3]; Homo sapiens, EBC-1, 72 h, read-out: IC50 EBC-1) of 1.32 ± 0.39 nM. The IC50 [8] was 476 ± 45 nM and the “tumor growth inhibition (TGI%)” value [9] was 71.9%.
